Results: paper PMC5417336 (Journal of immunology (Baltimore, Md. : 1950), 2017)
Converted amounts (≈) assume the structure as drawn. “Also recorded” adds a separate entry of the source. Read-outs that look alike come from different tables or passages of the source.

Experiments:
compstatin/C3b binding = compstatin/C3b binding (Homo sapiens, UniProt P01024); assay: LE-SPR competition assay B23-TRX-4W9A; conditions: 500 μM compound, 500 nM B23-TRX-4W9A vs 5% DMSO
Method in brief: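 B23-labelled TRX-4W9A (500 nM) was co-injected with 500 μM test compound, 5% (v/v) DMSO vehicle, or 65 μM compstatin peptide (positive control) over oriented biotin-C3b (3,800 and 3,100 RU surfaces). Running buffer contained 5% DMSO, and competitor-only injections served for epigram calculation. Residual binding was the mean eRU over 10 s before injection stop, relative to DMSO control. Each compound was tested on at least two independent C3b surfaces.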

C5/C3b interaction = C5/C3b interaction (Homo sapiens, UniProt P01024); assay: LE-SPR competition assay B23-C5/C3b; assay type: binding
Method in brief: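 B23-C5 (250 nM) was co-injected over oriented biotin-C3b (4,460 RU) with competitor: unlabelled C5 (250 nM), TRX-4W9A (12 μM) or compstatin peptide (65 μM) in HBS-T. Runs with small molecules used buffer with 5% (v/v) DMSO. A parallel competitor-only injection served for epigram calculation. Residual binding was the mean eRU over 10 s before injection stop, relative to B23-C5 alone or DMSO vehicle. Each run was done 2–4 times.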

[1] = tested on: alternative pathway (AP) complement activation, MAC deposition; assay: AP-specific complement ELISA, MAC deposition; assay type: biochemical, human; conditions: 250 μM, 20% (v/v) serum
Method in brief: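 Wells coated overnight with 25 μg ml−1 Salmonella typhosa LPS in 100 mM carbonate pH 9.6, then blocked 1 h at 37°C with PBS/1% BSA/0.05% Tween-20. Test compound (250 μM final, 2.5% DMSO) is mixed with 20% (v/v) normal human serum in HEPES pH 7.5, gelatin, NaCl, 5 mM MgCl2, 5 mM EGTA. Incubated 1 h at 37°C. MAC detected with anti-C5b-9 aE11 (1/300). Signal expressed against mean vehicle as 100%.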

[2] = tested on: classical pathway (CP) complement activation, MAC deposition; assay: CP-specific complement ELISA, MAC deposition; assay type: biochemical, human
Method in brief: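 Plates carry 3 μg ml−1 human IgM, blocked with BSA/Tween-20. Test compound (250 μM, or 0–625 μM series; 2.5% DMSO) is mixed with 1% normal human serum in HEPES pH 7.3 buffer with 2 mM CaCl2, 0.5 mM MgCl2 and gelatin. Serum-titration arm: fixed 500 μM compound or DMSO vehicle, serum 0–4% (v/v). Incubated 1 h at 37°C. Read-out: anti-MAC aE11 (1/300). Normalised to vehicle mean as 100%.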

[3] = tested on: C3b deposition (classical pathway); assay: CP ELISA, C3b deposition; assay type: biochemical, human; conditions: concentrations up to 625 μM, 1% (v/v) serum
Method in brief: (§1)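 Wells coated overnight with 3 μg ml−1 human IgM in carbonate pH 9.6, then blocked with BSA/Tween-20 in PBS. Test compound (250 μM single concentration, or series up to 625 μM; 2.5% DMSO) is added to 1% (v/v) normal human serum in HEPES pH 7.3, gelatin, NaCl, 2 mM CaCl2, 0.5 mM MgCl2. Incubated 1 h at 37°C. Detection: anti-C3b WM1 or anti-C4b C4-1 (1/300). Normalised to mean vehicle as 100%.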

[4] = tested on: C4b deposition (classical pathway); assay: CP ELISA, C4b deposition; assay type: biochemical, human; conditions: concentrations up to 625 μM, 1% (v/v) serum
Method in brief: as §1

[5] = tested on: C5a production (C5 cleavage); assay: C5a capture ELISA of CP ELISA reactions; assay type: biochemical, human; conditions: fixed 500 μM cmp-5, serum 0–4% (v/v); DMSO control 1.55% (v/v)
Method in brief: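 Completed CP ELISA reactions (IgM-coated plates, CP buffer, 1 h at 37°C; fixed 500 μM test compound or DMSO vehicle, serum 0–4% (v/v)) were diluted 2-fold onto plates coated overnight at room temperature with 1 μg ml−1 anti-C5a neoepitope mAb. Incubation 1 h at RT with rocking. Detection used rabbit anti-human C5a (1/200, 1 h RT), then goat anti-rabbit-HRP (1/5000, 1 h) and TMB, read at 450 nm. Signals normalised to the mean vehicle control as 100%.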

[6] = Compound solubility in CP ELISA assay buffer; assay type: physicochemical; conditions: aqueous buffer
C3b [7] = molecular target: T1, C3b (Homo sapiens, UniProt P01024); assay: Label-enhanced SPR; assay type: binding; conditions: read-out: KD for C3b, LE-SPR, B23-C5; 1:1 Langmuir kinetic model
Method in brief: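 C5 was dialysed into PBS pH 7.4 (2 h, RT), labelled 1 h in the dark with 5-fold molar excess NHS-B23 dye, then dialysed into HBS overnight at 4°C. A two-fold concentration series ran over oriented biotin-C3b (5,160 RU) at 10 μl min−1 with 1 min association and 1 min dissociation. An unlabelled injection at the top concentration weighted dip width and position to give epigrams (eRU). KD from a 1:1 Langmuir kinetic fit.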

C3b [8] = molecular target: T1, C3b; assay type: binding; conditions: read-out: KD for C3b, conventional SPR, C5; 1:1 Langmuir kinetic model
Method in brief: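 Biotinylated C3b was captured on a NeutrAvidin-coupled sensor chip (6,560 RU surface for C5). Native C5 in HBST ran as a two-fold concentration series: 2 min injection, 3 min dissociation, 30 μl min−1, no regeneration. KD came from a 1:1 Langmuir kinetic fit of reference-corrected sensorgrams.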

[9] = molecular target: T2, site-specifically biotinylated C3b (human, UniProt P01024 23-667; P01024 749-1663, site-specifically biotinylated with EZ-link Maleimide-PEG2-biotin); assay: SPR
[10] = molecular target: T2, site-specifically biotinylated C3b; assay: SPR; remark: listed apart in the source
[11] = molecular target: T2, site-specifically biotinylated C3b; assay: AlphaScreen or HTRF
[12] = molecular target: T2, site-specifically biotinylated C3b; assay: SPR; remark: listed apart in the source

Cc1ccnn1-c1cccc(NC(=O)CC2OC(=O)c3ccccc32)c1 (stereo not shown) [cmp-5, N-(3-(5-methyl-1H-pyrazol-1-yl)phenyl)-2-(3-oxo-1,3-dihydroisobenzofuran-1-yl)acetamide]
effect on B23-TRX-4W9A-specific LE-SPR signal (C3b binding) (compstatin/C3b binding): reduction of specific C3b-binding; also recorded: modest ability to compete
effect on B23-C5/C3b interaction, small molecules (C5/C3b interaction; 500 μM compound, 250 nM B23-C5 vs 5% DMSO vehicle): did not affect; also recorded: failed to perturb
inhibition of the AP (MAC deposition) [1]: significant inhibition
MAC deposition relative to control response (AP ELISA) ([1]; n=5): 73 ± 4.6%
inhibition of MAC deposition in CP ELISA ([2]; 250 μM, 1% (v/v) serum): significant inhibition
MAC deposition relative to control response (CP ELISA) ([2]; 250 μM, 1% (v/v) serum, n=13): 59 ± 2.4%
EC50 of serum, MAC deposition ([2]; fixed 500 μM cmp-5, serum 0–4% (v/v), DMSO control 0.88% (v/v)): 1.43 % (v/v)
effect on C3b deposition, CP ELISA [3]: no effect
effect on C4b deposition, CP ELISA [4]: no effect
EC50 of serum, C5a production [5]: 2.04 % (v/v)
solubility [6]: ~600 µM (≈ 208 µg/mL)

B23-C5: C5 labeled with NHS-B23 dye
Kd (C3b [7]): 3200 nM

C5: complement component C5, purified protein (Complement Technologies)
Kd (C3b [8]): 350 nM
effect on B23-C5/C3b LE-SPR signal, protein/peptide competitors (C5/C3b interaction; 250 nM B23-C5, 250 nM unlabeled C5, 12 μM TRX-4W9A or 65 μM compstatin peptide): reduces the B23-C5 specific LE-SPR signal
reduction of specific binding of B23-C5 to C3b (C5/C3b interaction; 250 nM B23-C5, competitor 250 nM unlabeled C5 or 12 μM TRX-4W9A, HBS-T): ~50%

ENLYFQGGSGSGSGICVWQDWGAHRCT (designed binder, labeled with the dye reagent Episentec NHS-B23 (5-fold molar excess)) [B23 dye-labeled TRX-4W9A]
Kd [9]: 790 nM
Kd [10]: 560 nM

B1: untagged Ba(1–3) (domain or fragment, human, UniProt P00751 35-220, looked up)
chain: GSCSLEGVEIKGGSFRLLQEGQALEYVCPSGFYPYPVQTRTCRSTGSWSTLKTQDQKTVRKAECRAIHCPRPHDFENGEYWPRSPYYNVSDEISFHCYDGYTLRGSANRTCQVNGRWSGQTAICDNGAGYCSNPGIPIGTRKVGSQYRLEDSVTYHCSRGLTLRGSQRRTCQEGGSWSGTEPSCQD
Kd [11]: 4700 nM

ENLYFQGGSGSGSGICVWQDWGAHRCT (designed binder) [thioredoxin-compstatin fusion protein (TRX-4W9A)]
Kd [12]: 770 nM
